The values that follow come from the array DNA melting data of Ke et al. (doi:10.1101/2024.01.08.574731).

Data set [1] is described as follows: melting temperature; fluorescence melt of hairpins on a sequencing array, two-state fit, raised by 9.35 °C to match UV melts. Conditions: sodium 0.088 M. Put shortly: (§1)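 Cy3 fluorescence of library hairpins on a sequenced MiSeq flow cell, with annealed Cy3 and quencher oligos, was imaged in 50 mM Na-HEPES pH 8.0, 25 mM NaCl in 2.5 °C steps up to 60 °C. Signals were normalised to pre-quench Cy3 and to control variants. Melting temperature and folding enthalpy came from bootstrapped two-state fits, inverse-variance combined over four replicates. Fitted temperatures were raised by 9.35 °C to match UV melts.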

Data set [2] is described as follows: folding enthalpy; higher = less favourable; fluorescence melt of hairpins on a sequencing array, two-state fit. Conditions: sodium 0.088 M. The gist of the method: as §1

Consider GCTTGCGAAAGCAACAGC ((((((....)))..))), for which, in data set [1], the Tm was determined as 44.4 °C. Moreover, the folding enthalpy in data set [2] is -11.4 kcal/mol.

In the case of GAACGACGAAAGTCATTC (((.(((....))).))), the Tm in data set [1] was 38.6 °C. Moreover, in data set [2], the folding enthalpy is -21.6 kcal/mol.

As to GTGGCCGAAAGGCCGCAC ((((((....)))..))), the Tm in data set [1] is 62.9 °C. Further, in data set [2], the folding enthalpy was -9.1 kcal/mol.

Regarding GATCCTATACAGGATC ((((((....)))))), the Tm in data set [1] is 52.4 °C. For the same sequence, the folding enthalpy in data set [2] was -38.1 kcal/mol.

On to GACCGCGGAAACGCGGCC (.(((((....))))).), for which the Tm in data set [1] stood at 52.5 °C. In addition, the folding enthalpy in data set [2] is -10.1 kcal/mol.

For the sequence GATCTTGTAAAAGATC ((((((....)))))), the Tm in data set [1] came out at 52.8 °C. Also, in data set [2], the folding enthalpy was -41.1 kcal/mol.

Turning to GGAGATCGAAAGATGTCC (((.(((....))).))), the Tm in data set [1] is 50.4 °C. For the same sequence, in data set [2], the folding enthalpy is -29.5 kcal/mol.

Turning to GTCGTGGGAAACCGTGAC (((..((....))..))), the Tm in data set [1] stood at 36.7 °C. Besides, the folding enthalpy in data set [2] was -25.9 kcal/mol.

For the sequence GCGATTACGAAAGTACGC (((..(((....)))))), the Tm in data set [1] was 43.4 °C. Moreover, the folding enthalpy in data set [2] is -26 kcal/mol.

Consider GATCGCCCCGGCGATC ((((((....)))))), for which the Tm in data set [1] worked out at 69.2 °C. Also, the folding enthalpy in data set [2] was -33 kcal/mol.

With GTATCTCGAAAGAGTAC (((.(((....)))))), the Tm in data set [1] came out at 39.7 °C. Besides, in data set [2], the folding enthalpy was -23.5 kcal/mol.

As for GCATACCGAAAGGTTTGC (((.(((....))).))), the Tm in data set [1] is 54.4 °C. The folding enthalpy in data set [2] was -42.2 kcal/mol.

In the case of GTGCAGACGAAAGTCCAC (((..(((....)))))), the Tm in data set [1] worked out at 37.9 °C. Moreover, the folding enthalpy in data set [2] was -16.9 kcal/mol.

With GATCTCTACGGAGATC ((((((....)))))), the Tm in data set [1] was determined as 55.6 °C. Besides, in data set [2], the folding enthalpy is -36 kcal/mol.

With GACTCCACGAAAGTGGTC (((..(((....)))))), the Tm in data set [1] came to 29.5 °C. In addition, in data set [2], the folding enthalpy is -8.79 kcal/mol.

Consider GTTTGGGGAAACTCAAGC (.(((.(....).))).), for which the Tm in data set [1] came to 27.1 °C. Also, the folding enthalpy in data set [2] is -12.2 kcal/mol.

On to GATGTACGAAAGTAATC (((.(((....)))))), for which the Tm in data set [1] is 35.8 °C. Further, the folding enthalpy in data set [2] was -21.1 kcal/mol.

On to GCCCTGCGAAAGCTCGGC (((..((....))..))), for which the Tm in data set [1] came out at 46.9 °C. Moreover, the folding enthalpy in data set [2] is -19.3 kcal/mol.

With GATCCACTTTTGGATC ((((((....)))))), the Tm in data set [1] was 50.6 °C. In addition, in data set [2], the folding enthalpy was -34.6 kcal/mol.

On to GGCCATGGAAACATGGTC (.(((((....))))).), for which, in data set [1], the Tm is 54.9 °C. In addition, the folding enthalpy in data set [2] is -36.2 kcal/mol.

As to GCGGCCAACCGC ((((....)))), the Tm in data set [1] amounted to 56.2 °C. The folding enthalpy in data set [2] is -21.6 kcal/mol.

As to GATCTTGTAGAAGATC ((((((....)))))), the Tm in data set [1] was 46.4 °C. Also, the folding enthalpy in data set [2] is -27.5 kcal/mol.

For GTTTAGTCGAAAGACAAC (((..(((....)))))), the Tm in data set [1] was 27.4 °C. In addition, in data set [2], the folding enthalpy was -10.8 kcal/mol.

Take GGACGAGGAAACTCATCC (((.(((....))).))): the Tm in data set [1] is 36.7 °C. Moreover, the folding enthalpy in data set [2] was -27.4 kcal/mol.

Consider GATCGCATACGCGATC ((((((....)))))), for which the Tm in data set [1] was found to be 69.3 °C. Also, in data set [2], the folding enthalpy is -36.1 kcal/mol.

For the sequence GACCTAGGAAACCAGGTC (((((.(....).))))), the Tm in data set [1] was determined as 45 °C. For the same sequence, the folding enthalpy in data set [2] is -35.3 kcal/mol.

As to GAAGACGGAAACATCTTC (((((.(....).))))), the Tm in data set [1] was 29.8 °C. In data set [2], the folding enthalpy was -20 kcal/mol.

Take TCGGAGAAATCCGA (((((....))))): the Tm in data set [1] was 47.3 °C. Further, in data set [2], the folding enthalpy is -16.8 kcal/mol.

In the case of GAAGAGCCGAAAGGCTTC (((..(((....)))))), in data set [1], the Tm is 31.6 °C. Besides, the folding enthalpy in data set [2] is -9.43 kcal/mol.

In the case of GGTGAAGGAAACTTTACC (((.(((....))).))), the Tm in data set [1] is 39 °C. Further, the folding enthalpy in data set [2] was -31.6 kcal/mol.

As to CGTCCACGGAAACGTACG (((..(((....)))))), the Tm in data set [1] amounted to 28.5 °C. In addition, the folding enthalpy in data set [2] is -15.7 kcal/mol.

Regarding GCTTGGCGAAAGCTGAGC (((..((....))..))), in data set [1], the Tm is 56.2 °C. The folding enthalpy in data set [2] was -22.3 kcal/mol.

As to GCCGTTGGAAACGATGGC (((.(.(....).).))), the Tm in data set [1] worked out at 42.9 °C. Further, in data set [2], the folding enthalpy was -23.1 kcal/mol.

As to GCTATCCGAAAGGACAGC (((.(((....))).))), the Tm in data set [1] is 49 °C. Further, in data set [2], the folding enthalpy was -31.7 kcal/mol.

With GCGGTAACCGC ((((...)))), the Tm in data set [1] was 57.5 °C. Moreover, in data set [2], the folding enthalpy is -27.8 kcal/mol.

With GCAAGCGAAAGCTTGTGC ((((((....)))..))), in data set [1], the Tm was determined as 66.7 °C. The folding enthalpy in data set [2] is -16.9 kcal/mol.

Consider GGATCCGAAAGGAGTCC ((((((....))).))), for which the Tm in data set [1] came out at 47.9 °C. The folding enthalpy in data set [2] is -18.5 kcal/mol.
